Activity calls are given as the source filed them. The rule behind the calls is not given here.
Assays:
[1] = Cellular uptake in human HDF cell cytoplasm at 20 uM after 8 hrs by fluorescence confocal microscopic analysis; assay type: ADME, cell-based
Outline: (§1)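 PC-3 (RPMI) or primary human dermal fibroblasts (DMEM), 10% FBS, 1% pen/strep, grown on glass coverslips and exposed to dye at 20 µM for 8 h. Fixed in cold (−20 °C) methanol 10 min, blocked in 2% BSA/PBS at 37 °C 1 h, actin stained with fluorescent phalloidin 1 h RT, mounted with DAPI antifade. NIR dye imaged with ICG filter set and 780 nm LED.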

[2] = Cytotoxicity against human HDF cells assessed as cell survival at 5 to 10 uM after 24 hrs by trypan blue exclusion assay; assay type: cell-based; settings: read-out: Survival
Outline: (§2)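 Cells treated 24 h with dye at 5, 10 or 20 µM (PC-3 in RPMI; HeLa and HDF in DMEM; 10% FBS, 1% penicillin/streptomycin). Cells pelleted, PBS-washed, mixed 1:1 with 0.4% trypan blue in PBS pH 7.4, 5 min room temperature. Blue cells scored non-viable by microscope counting. Mean and SD of three independent experiments.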

[3] = Cytotoxicity against human HDF cells assessed as cell death at 5 to 10 uM after 24 hrs by trypan blue exclusion assay; assay type: cell-based
Outline: (§3)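 Primary human dermal fibroblasts in DMEM with 10% FBS and 1% pen/strep, dosed at 5, 10 or 20 µM for 24 h. Cells pelleted and washed with PBS, then mixed 1:1 with 0.4% trypan blue in PBS pH 7.4, 5 min RT. Blue cells scored non-viable by microscope counting. Mean ± SD of three independent experiments.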

[4] = Cytotoxicity against human HDF cells assessed as cell death at 20 uM after 24 hrs by trypan blue exclusion assay; assay type: cell-based; outline: as §3
[5] = test system: HeLa; assay: Cytotoxicity against human HeLa cells after 48 hrs by MTT assay; assay type: functional, cell-based
Outline: (§4)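 HeLa and HDF in DMEM, PC-3 in RPMI, each with 10% FBS and 1% pen/strep. Seeded at 5 × 10³ cells/well, then given dye in DMSO (final DMSO 0.1%) at 0, 0.75, 1, 2, 5, 10, 15, 20 µM for 48 h. Washed twice with PBS, MTT added, 4 h at 37 °C in the dark. Formazan dissolved in DMSO, A570 read. IC50 taken from the survival-versus-concentration curve.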

[6] = Cellular uptake in human PC3 cell cytoplasm at 20 uM after 8 hrs by fluorescence confocal microscopic analysis; assay type: ADME, cell-based; settings: pc-3, 8 h; outline: as §1
[7] = test system: HeLa; assay: Cytotoxicity against human HeLa cells assessed as cell survival at 5 to 10 uM after 24 hrs by trypan blue exclusion assay; assay type: functional; outline: as §2
[8] = test system: PC-3; assay: Cytotoxicity against human PC3 cells assessed as cell death at 5 to 20 uM after 24 hrs by trypan blue exclusion assay; assay type: functional; outline: as §2
[9] = Cytotoxicity against human HDF cells after 48 hrs by MTT assay; assay type: cell-based; settings: for IC50: Homo sapiens, HDF; for Activity: human, hdf; outline: as §4
[10] = test system: HeLa; assay: Cytotoxicity against human HeLa cells assessed as cell death at 5 to 20 uM after 24 hrs by trypan blue exclusion assay; assay type: functional; outline: as §2
[11] = test system: PC-3; assay: Cytotoxicity against human PC3 cells after 48 hrs by MTT assay; assay type: functional, cell-based; settings: for IC50: PC-3, 48 h; outline: as §4
[12] = test system: PC-3; assay: Cytotoxicity against human PC3 cells assessed as cell survival at 5 to 10 uM after 24 hrs by trypan blue exclusion assay; assay type: functional; outline: as §2
[13] = Cytotoxicity against human HDF cells assessed as cell viability at 5 to 20 uM after 24 hrs by trypan blue exclusion assay; assay type: cell-based; settings: for Activity: hdf, 24 h, 20 µM; outline: as §3

| Compound | Drug uptake [1] | viability at 24 h, up to 10 µM [2] [%] | Activity [3] [%] | Activity [4] [%] | IC50 [5] [nM] | Drug uptake [6] | Survival [7] [%] | Activity [8] | IC50 [9] [nM] | Activity [10] | IC50 [11] [nM] | Survival [12] [%] | viability at 24 h, up to 20 µM ([13]; HDF cells, read-out: Activity) [%] | Activity [9] | Activity [13] | Activity [5] | Activity [11] |
| --- | --- | --- | --- | --- | --- | --- | --- | --- | --- | --- | --- | --- | --- | --- | --- | --- | --- |
| COC(=O)CCCCCN1/C(=C/C=C2\CCCC(/C=C/C3=[N+](CCCCCC(=O)O)c4ccccc4C3(C)C)=C2Cl)C(C)(C)c2ccccc21.[Br-] | Not Active | 85 | 10 | 80 | 1000 | Active | 20 | Active | 5000 | Active | 2000 | 20 | – | – | – | – | – |
| COC(=O)CCCCCN1/C(=C/C=C2\CCCC(/C=C/C3=[N+](CCCCCC(=O)OC)c4ccccc4C3(C)C)=C2Cl)C(C)(C)c2ccccc21.[Br-] | Not Active | – | – | – | 800 | Active | – | >90% | 10000 | >90% | 3000 | – | 100 | – | – | – | – |
| CC1(C)C(/C=C/C2=C(Cl)C(=C/C=C3\N(CCCCS(=O)(=O)[O-])c4ccccc4C3(C)C)/CCC2)=[N+](CCCCS(=O)(=O)[O-])c2ccccc21.[Na+] | Not Active | – | – | – | – | Not Active | – | – | – | – | – | – | – | Non-toxic | Non-toxic | – | – |
| CC1(C)C(/C=C/C2=C(Cl)C(=C/C=C3/N(CCCCCC(=O)O)c4ccccc4C3(C)C)/CCC2)=[N+](CCCCCC(=O)O)c2ccccc21.[Br-] | Not Active | – | – | – | – | Not Active | – | inactive | – | inactive | – | – | – | Non-toxic | Non-toxic | inactive | inactive |
| CC1(C)C(/C=C/C2=C(Cl)C(=C/C=C3/N(CCCCS(=O)(=O)O)c4ccccc4C3(C)C)/CCC2)=[N+](CCCCS(=O)(=O)[O-])c2ccccc21 | – | – | – | – | – | – | – | inactive | – | inactive | – | – | – | – | – | inactive | inactive |
